# Results: ChEMBL document CHEMBL1649165, “Activity profile in vitro of micafungin against Spanish clinical isolates of common and emerging species of yeasts and molds” (2009)
# Key:
# Assay type in all cases: functional
# Trichosporon dermatis = experiment: Antimicrobial activity against Trichosporon dermatis by broth microdilution method; settings: Cutaneotrichosporon dermatis
# Summary of the method: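 Nonfermentative yeast clinical isolates (Rhodotorula, Trichosporon) tested by broth microdilution. The EUCAST yeast recommendations were followed strictly, with one minor modification to improve growth. MIC was read as the endpoint.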
# Aspergillus ustus = experiment: Antimicrobial activity against Aspergillus ustus by broth microdilution method
# Summary of the method: (§1)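 Clinical mould isolates, tested by broth microdilution using the AFST-EUCAST reference method for filamentous fungi. For echinocandins, the endpoint was the minimum effective concentration: the lowest drug concentration giving aberrant hyphal growth, read with an inverted microscope.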
# Exophiala jeanselmei = experiment: Antimicrobial activity against Exophiala jeanselmei by broth microdilution method
# [1] = test system: Cryptococcus deneoformans; experiment: Antimicrobial activity against Cryptococcus neoformans var. neoformans by broth microdilution method
# Summary of the method: (§2)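 Clinical isolates of nonfermentative yeasts, tested by broth microdilution following EUCAST recommendations. The only change from that method was a minor modification to improve growth.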
# Aspergillus sydowii = experiment: Antimicrobial activity against Aspergillus sydowii by broth microdilution method; summary of the method: as §1
# [2] = test system: Kazachstania pintolopesii; experiment: Antimicrobial activity against Candida pintolopesii by broth microdilution method; settings: Arxiozyma pintolopesii
# Summary of the method: (§3)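 Clinical isolates from human patients, tested by broth microdilution using the AFST-EUCAST reference procedure for fermentative yeasts. The MIC was read per that reference method.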
# Fusarium verticillioides = experiment: Antimicrobial activity against Fusarium verticillioides by broth microdilution method
# Summary of the method: (§4)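 Filamentous fungus clinical isolates tested by the AFST-EUCAST reference broth microdilution method for moulds. For echinocandins, the endpoint was the minimum effective concentration: the lowest drug concentration giving aberrant hyphal growth, read with an inverted microscope.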
# Naganishia albida = experiment: Antimicrobial activity against Cryptococcus albidus by broth microdilution method; summary of the method: as §2
# [3] = Antimicrobial activity against Rhizopus microsporus by broth microdilution method; summary of the method: as §4
# Aspergillus = experiment: Antimicrobial activity against Aspergillus spp. by broth microdilution method; summary of the method: as §1
# Aureobasidium pullulans = experiment: Antimicrobial activity against Aureobasidium pullulans by broth microdilution method
# Acremonium sp. = experiment: Antimicrobial activity against Acremonium sp.by broth microdilution method; summary of the method: as §1
# Fusarium oxysporum = experiment: Antimicrobial activity against Fusarium oxysporum by broth microdilution method; summary of the method: as §1
# Torulaspora delbrueckii = experiment: Antimicrobial activity against Candida coliculosa by broth microdilution method; summary of the method: as §3
# Penicillium = experiment: Antimicrobial activity against Penicillium spp. by broth microdilution method; summary of the method: as §4
# Saksenaea vasiformis = experiment: Antimicrobial activity against Saksenaea vasiformis by broth microdilution method; summary of the method: as §4
# Candida parapsilosis = experiment: Antimicrobial activity against Candida parapsilosis by broth microdilution method; settings: Lodderomyces parapsilosis; summary of the method: as §3
# Rhizomucor = experiment: Antimicrobial activity against Rhizomucor spp.by broth microdilution method; summary of the method: as §4
# Lewia infectoria = experiment: Antimicrobial activity against Alternaria infectoria by broth microdilution method; summary of the method: as §1
# [4] = test system: Meyerozyma guilliermondii; experiment: Antimicrobial activity against Candida guilliermondii by broth microdilution method; summary of the method: as §3
# Fusarium proliferatum = experiment: Antimicrobial activity against Fusarium proliferatum by broth microdilution method; summary of the method: as §1
# Aspergillus niger = experiment: Antimicrobial activity against Aspergillus niger by broth microdilution method; summary of the method: as §1
# Cladosporium = experiment: Antimicrobial activity against Cladosporium spp. by broth microdilution method; summary of the method: as §1
# Candida tropicalis = experiment: Antimicrobial activity against Candida tropicalis by broth microdilution method; summary of the method: as §3
# Beauveria bassiana = experiment: Antimicrobial activity against Beauveria bassiana by broth microdilution method; summary of the method: as §1
# Neurospora sitophila = experiment: Antimicrobial activity against Chrysonilia sitophila by broth microdilution method; summary of the method: as §1
# Exophiala dermatitidis = experiment: Antimicrobial activity against Exophiala dermatitidis by broth microdilution method
# Trichoderma = experiment: Antimicrobial activity against Trichoderma spp. by broth microdilution method; summary of the method: as §4
# Debaryomyces hansenii = experiment: Antimicrobial activity against Candida famata by broth microdilution method; summary of the method: as §3
# Papiliotrema laurentii = experiment: Antimicrobial activity against Cryptococcus laurentii by broth microdilution method; summary of the method: as §2
# Fusarium reticulatum = experiment: Antimicrobial activity against Fusarium reticulatum by broth microdilution method; summary of the method: as §4
# Aspergillus sclerotiorum = experiment: Antimicrobial activity against Aspergillus sclerotiorum by broth microdilution method; summary of the method: as §1
# Fennellia nivea = experiment: Antimicrobial activity against Aspergillus niveus by broth microdilution method; summary of the method: as §1
# Scytalidium hyalinum = experiment: Antimicrobial activity against Scytalidium hyalinum by broth microdilution method; settings: Neoscytalidium hyalinum; summary of the method: as §4
# Kluyveromyces marxianus = experiment: Antimicrobial activity against Candida kefyr by broth microdilution method; summary of the method: as §3
# Hortaea werneckii = experiment: Antimicrobial activity against Hortaea werneckii by broth microdilution method
# Saccharomyces cerevisiae = experiment: Antimicrobial activity against Saccharomyces cerevisiae by broth microdilution method
# [5] = Antimicrobial activity against Hormographiella aspergillata by broth microdilution method; settings: Coprinopsis cinerea; summary of the method: as §4
# Yarrowia lipolytica = experiment: Antimicrobial activity against Yarrowia lipolytica by broth microdilution method
# Lichtheimia corymbifera = experiment: Antimicrobial activity against Mycocladus corymbiferus by broth microdilution method; summary of the method: as §4
# Paecilomyces lilacinus = experiment: Antimicrobial activity against Paecilomyces lilacinus by broth microdilution method; settings: Purpureocillium lilacinum; summary of the method: as §4
# Trichosporon domesticum = experiment: Antimicrobial activity against Trichosporon mycotoxinivorans by broth microdilution method; settings: Apiotrichum domesticum
# Summary of the method: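 Spanish human clinical isolates were tested as nonfermentative yeasts by broth microdilution. The method strictly followed the EUCAST recommendations, with a minor modification to improve growth, and the read-out was the MIC.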
# [Candida] intermedia = Antimicrobial activity against Candida intermedia by broth microdilution method; settings: Sungouiella intermedia; summary of the method: as §3
# [Candida] zeylanoides = Antimicrobial activity against Candida zeylanoides by broth microdilution method; settings: Dujonia zeylanoides; summary of the method: as §3
compound,measurement,setting,value
CC[C@@H]([C@H](C)O)n1ncn(-c2ccc(N3CCN(c4ccc(OC[C@@H]5CO[C@@](Cn6cncn6)(c6ccc(F)cc6F)C5)cc4)CC3)cc2)c1=O [POSACONAZOLE],MIC50,Trichosporon dermatis,0.25 µg/mL
same,MIC90,Trichosporon dermatis,> 8 µg/mL
same,MIC50,Aspergillus ustus,0.12 µg/mL
same,MIC90,Aspergillus ustus,> 8 µg/mL
same,MIC50,Exophiala jeanselmei,0.06 µg/mL
same,MIC90,Exophiala jeanselmei,> 8 µg/mL
same,MIC50,[1],0.12 µg/mL
same,MIC90,[1],0.5 µg/mL
same,MIC50,Aspergillus sydowii,0.25 µg/mL
same,MIC90,Aspergillus sydowii,0.5 µg/mL
same,MIC50,[2],0.03 µg/mL
same,MIC90,[2],> 8 µg/mL
same,MIC50,Fusarium verticillioides,2 µg/mL
same,MIC90,Fusarium verticillioides,> 8 µg/mL
same,MIC50,Naganishia albida,0.25 µg/mL
same,MIC90,Naganishia albida,> 8 µg/mL
same,MIC50,[3],4 µg/mL
same,MIC90,[3],> 8 µg/mL
same,MIC50,Aspergillus,0.12 µg/mL
same,MIC90,Aspergillus,> 8 µg/mL
same,MIC50,Aureobasidium pullulans,0.06 µg/mL
same,MIC90,Aureobasidium pullulans,> 8 µg/mL
same,MIC50,Acremonium sp.,8 µg/mL
same,MIC90,Acremonium sp.,> 16 µg/mL
same,MIC50,Fusarium oxysporum,4 µg/mL
same,MIC90,Fusarium oxysporum,> 8 µg/mL
same,MIC50,Torulaspora delbrueckii,0.03 µg/mL
same,MIC90,Torulaspora delbrueckii,> 8 µg/mL
same,MIC50,Penicillium,0.25 µg/mL
same,MIC90,Penicillium,4 µg/mL
same,MIC50,Saksenaea vasiformis,4 µg/mL
same,MIC90,Saksenaea vasiformis,> 8 µg/mL
same,MIC50,Candida parapsilosis,0.02 µg/mL
same,MIC90,Candida parapsilosis,0.03 µg/mL
same,MIC50,Rhizomucor,4 µg/mL
same,MIC90,Rhizomucor,> 8 µg/mL
same,MIC50,Lewia infectoria,0.5 µg/mL
same,MIC90,Lewia infectoria,> 8 µg/mL
same,MIC50,[4],0.12 µg/mL
same,MIC90,[4],> 8 µg/mL
same,MIC50,Fusarium proliferatum,> 8 µg/mL
same,MIC90,Fusarium proliferatum,> 8 µg/mL
same,MIC50,Aspergillus niger,0.25 µg/mL
same,MIC90,Aspergillus niger,0.5 µg/mL
same,MIC50,Cladosporium,0.06 µg/mL
same,MIC90,Cladosporium,> 8 µg/mL
same,MIC50,Candida tropicalis,0.02 µg/mL
same,MIC90,Candida tropicalis,0.03 µg/mL
same,MIC50,Beauveria bassiana,4 µg/mL
same,MIC90,Beauveria bassiana,> 8 µg/mL
same,MIC50,Neurospora sitophila,4 µg/mL
same,MIC90,Neurospora sitophila,> 8 µg/mL
same,MIC50,Exophiala dermatitidis,0.06 µg/mL
same,MIC90,Exophiala dermatitidis,> 8 µg/mL
same,MIC50,Trichoderma,4 µg/mL
same,MIC90,Trichoderma,> 8 µg/mL
same,MIC50,Debaryomyces hansenii,0.03 µg/mL
same,MIC90,Debaryomyces hansenii,> 8 µg/mL
same,MIC50,Papiliotrema laurentii,0.25 µg/mL
same,MIC90,Papiliotrema laurentii,> 8 µg/mL
same,MIC50,Fusarium reticulatum,4 µg/mL
same,MIC90,Fusarium reticulatum,> 8 µg/mL
same,MIC50,Aspergillus sclerotiorum,0.12 µg/mL
same,MIC90,Aspergillus sclerotiorum,> 8 µg/mL
same,MIC50,Fennellia nivea,0.12 µg/mL
same,MIC90,Fennellia nivea,> 8 µg/mL
same,MIC50,Scytalidium hyalinum,0.06 µg/mL
same,MIC90,Scytalidium hyalinum,> 8 µg/mL
same,MIC50,Kluyveromyces marxianus,0.03 µg/mL
same,MIC90,Kluyveromyces marxianus,0.06 µg/mL
same,MIC50,Hortaea werneckii,0.06 µg/mL
same,MIC90,Hortaea werneckii,> 8 µg/mL
same,MIC50,Saccharomyces cerevisiae,0.25 µg/mL
same,MIC90,Saccharomyces cerevisiae,0.5 µg/mL
same,MIC50,[5],4 µg/mL
same,MIC90,[5],> 8 µg/mL
same,MIC50,Yarrowia lipolytica,0.25 µg/mL
same,MIC90,Yarrowia lipolytica,2 µg/mL
same,MIC50,Lichtheimia corymbifera,0.5 µg/mL
same,MIC90,Lichtheimia corymbifera,> 8 µg/mL
same,MIC50,Paecilomyces lilacinus,0.25 µg/mL
same,MIC90,Paecilomyces lilacinus,0.5 µg/mL
same,MIC50,Trichosporon domesticum,0.25 µg/mL
same,MIC90,Trichosporon domesticum,> 8 µg/mL
same,MIC50,[Candida] intermedia,0.03 µg/mL
same,MIC90,[Candida] intermedia,> 8 µg/mL
same,MIC50,[Candida] zeylanoides,0.03 µg/mL
same,MIC90,[Candida] zeylanoides,> 8 µg/mL
